From PubChem
Rows were chosen to be rich in hits. Some 1.7% of all compounds tested hit in one or more screens of this group.
CAL PDZ FP-1: blocks peptide binding to the human CAL PDZ domain. AID 602252. inhibition, % at 24.9 µM. hit rate 0.92% among 300,000. Q9HD26. purified CAL PDZ, TMR-peptide fluorescence polarization, 1 h;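 active = mean inhibition of at least 30% with at least half of replicates also reaching 30%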;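 note: 0% = DMSO neutral control and 100% = excess unlabeled competitor peptide PRC23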
CAL PDZ FP-2: human CAL PDZ-peptide interaction inhibition; AID 504414; hit rate 0.02% among 330,000; purified CAL PDZ, TMR-peptide fluorescence polarization, 1 h; inhibition, % at 20 µM;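 active = highest replicate inhibition of at least 40%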;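 note: plate controls were DMSO neutral control wells for no effect and unlabeled competitor peptide control wells for full effect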
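Control set: unlabelled peptide and DMSO controls / Material: purified CerCALP PDZ construct / Timing: 1 h incubation at room temperature before polarization reading / Doses: 20 µM, one dose / Detection: fluorescence polarization (mP)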
PGC1a acetyl inh: modulators of PGC1a acetylation. U2OS PGC1a acetylation, AlphaScreen anti-acetyl-lysine; with virally co-expressed GCN5 acetyltransferase. inhibition, % at 15.6 µM. hit rate 0.17% among 350,000. AID 651687;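 active = every replicate shows inhibition of at least 40%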;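 note: 0% = neutral control wells and 100% = positive control wells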
miR-122 sensor: inhibitors of miR-122 in Huh7 cells | AID 602342 | Huh7 miR-122 Renilla luciferase sensor, 48 h; neutral wells = 0, positive control = 100 | hit rate 0.3% among 340,000 | activation (reporter increase), % at 12.5 µM;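 active = mean replicate activation score at least 90 and every replicate individually at or above 90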;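 note: higher luciferase means less miR-122 activity so hits act as miR-122 inhibitors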
ARNT-TACC3 inh: disrupts binding between human ARNT and TACC3. hit rate 0.66% among 390,000. AlphaScreen His-ARNT PAS-B/GST-TACC3 binding, luminescence; TACC3 fragment carries E629A point mutation. inhibition, % at 9.99 µM. Q9Y6A5. AID 623870;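 active = mean inhibition of replicates at least 50% and at least half of replicates each reaching 50%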;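 note: 0% = complete ARNT plus TACC3 wells and 100% = ARNT alone without TACC3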
CFTR F508del cor: correctors of CFTR F508del function in bronchial epithelial cells. CFBE cells, YFP halide quenching; stimulated with forskolin plus potentiator P3; % fluorescence drop versus neutral controls. activity (quench increase), % at 7.58 µM. hit rate 0.36% among 350,000;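 active = mean added fluorescence quench of at least 8% versus neutral control, with both replicates also reaching 8%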;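 note: cells transiently co-express mutant CFTR-F508del with the halide-sensitive YFP; corrector assay measuring rescue of mutant channel to the surface after 24 h compound exposure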
The depositor's hits bear a star; ? = inconclusive; . = no result shown; [ ] = remark or other dose.

SMILES	CAL PDZ FP-1	CAL PDZ FP-2	PGC1a acetyl inh	miR-122 sensor	ARNT-TACC3 inh	CFTR F508del cor
CC(C)NC(=O)N(C)C[C@H]1Oc2cc(Br)ccc2S(=O)(=O)N([C@H](C)CO)C[C@@H]1C	.	.	-3	11[16.7 µM]	-12	3
Cc1nc(SCCC(=O)O)c2cc(-c3ccccc3)sc2n1	55*	-2	.	-1	-4	-1
COc1ccc2c3c(n(C)c2c1)[C@H](CO)NCC31CCN(Cc2ccc(-c3ccccn3)cc2)CC1	.	.	-7	.	.	1
C[C@@H]1CCCCO[C@@H](CN(C)C(=O)Nc2cccc3ccccc23)[C@H](C)CN([C@H](C)CO)C(=O)c2cc(NS(=O)(=O)c3cccs3)ccc2O1	.	.	.	-23[16.7 µM]	-3	2
Cc1cnc(NC(=O)CN2CCN(c3ccccn3)CC2)s1	-1	-2	-22	177*	.	.
COc1ccc(Cn2c(-c3ccco3)nc3oc4cc(OC)ccc4c(=O)c3c2=O)cc1	38*	-2	-20	-4	-4	.
C[C@@H]1CN([C@H](C)CO)C(=O)Cc2cc(N(C)C)ccc2O[C@@H]1CN(C)Cc1ccc(C(=O)Nc2ccccc2N)cc1	.	.	2	130*[16.7 µM]	19	6
Cc1nn(C)cc1C(C)NC(=O)c1cc(COc2ccc(F)c(F)c2)on1 (stereo not given)	-12	-3	-2	-4	10	-3
CCSS(=O)(=O)c1cccc2cccnc12	-5	-1	8	-8	65*	0
Cc1ccc(OCC(=O)N2CC(C)OC(C)C2)c([N+](=O)[O-])n1 (stereo not given)	46*	7	?	.	-5	2
COc1ccccc1/C=C\C(=O)NCC(=O)N/N=C/c1ccc(O)cc1O	-3	-5	-6	0	54*	1
Cn1nc(CC#N)c2c(=N)n(N)cnc21	.	0	15	7	22	2
C[C@H](CO)N1C[C@H](C)[C@@H](CN(C)C(=O)c2ccc3c(c2)OCO3)Oc2cc(C#Cc3ccccc3F)ccc2S1(=O)=O	.	.	26	-33[16.7 µM]	25	-2
CC(O)CNc1nc(N)[nH]c(=O)c1N=Nc1ccccc1 (stereo not given)	-6	1	-5	7	11	11*
COc1cccc(-c2ccc([C@@H]3[C@@H](CO)N4CCCCN(CC5CCOCC5)C[C@@H]34)cc2)c1	.	.	-9	20[16.7 µM]	20	2
N#C[C@H]1[C@H](c2ccc(C#Cc3ccccc3F)cc2)[C@@H](CO)N1C(=O)C1CCCCC1	.	.	-10	.	47*	1
CC(C)COc1ccc(C(=O)OCCN2CCOCC2)cc1	-5	-1	9	-4	-6	.
O=C(NC(Cc1ccccc1)C(=O)N1CCN(S(=O)(=O)c2ccccc2F)CC1)c1ccccc1 (stereo not given)	.	0	2	-2	4	8.7*
Cc1ccc2nc(-c3ccccn3)c(Nc3ccccc3C)n2c1	-4	-1	11	22	64*	5
S=C(NCC1CCCCC1)Nc1ccc(Oc2ccccc2)cc1	-1	-2	-2	117*	8	2
COc1ccc(/C(C)=N/NC(=O)c2cccc(S(=O)(=O)N3CCCC3)c2)c(O)c1	5	-4	.	.	40	9.8*
CO[C@H](CN(C)S(=O)(=O)c1ccc(C)cc1)[C@H](C)CN([C@H](C)CO)S(=O)(=O)c1cccc(Cl)c1	.	.	-18	.	-2	3
CC(=O)C(Cc1ccccc1)NC(=O)CCl (stereo not given)	1	0	.	.	.	3
CN1CC(c2ccccc2Cl)C2(COc3ccccc3C2=O)C12C(=O)Nc1ccccc12 (stereo not given)	1	-1	-13	117*	2	.
CCOC(=O)C1CCN(c2nc(-c3ccc(C)cc3)nc3ccccc23)CC1	85*	-2	11	.	-6	0
SMILES	CAL PDZ FP-1	CAL PDZ FP-2	PGC1a acetyl inh	miR-122 sensor	ARNT-TACC3 inh	CFTR F508del cor
C[C@H](CO)N1C[C@H](C)[C@@H](CN(C)Cc2ccc(C(=O)Nc3ccccc3N)cc2)Oc2ccc(NC(=O)Cc3cn(C)c4ccccc34)cc2C1=O	.	.	4	1[16.7 µM]	-3	-2
CC(C)CC(COCc1ccc(C(F)(F)F)cc1)N1CCN(C(=O)c2ccc(C(F)(F)F)cc2)CCC1=O (stereo not given)	-1	0	2	1	-6	-2
CCOc1ccc2nc(Cl)c(C3CC(c4ccco4)=NN3S(C)(=O)=O)cc2c1 (stereo not given)	4	-1	8	-3	-2	-1
CO[C@H]1CN(C)C(=O)c2ccc(NC(=O)C3CC3)cc2OC[C@H](C)N(C(=O)NC(C)C)C[C@H]1C	.	.	12	.	-5	-1
C[C@@H]1CN([C@@H](C)CO)C(=O)c2cc(NC(=O)C3CCCCC3)ccc2O[C@@H]1CN(C)C(=O)Nc1ccccc1	.	.	5	3[16.7 µM]	-2	1
S=C(Nc1ccc(-c2nc3ccccc3[nH]2)cc1)Nc1cccnc1	43*	-2	1	-3	.	0
Nc1ccc(C(=O)Nc2ccccc2C(=O)O)cc1	-7	-1	-11	2	12	.
C[C@H](CO)N1C[C@H](C)[C@@H](CN(C)Cc2ccc(Cl)c(Cl)c2)OCCCC[C@H](C)Oc2ccc(N(C)C)cc2C1=O	.	.	2	.	.	0
C[C@@H]1CN([C@H](C)CO)C(=O)c2cc(NS(=O)(=O)c3cccs3)ccc2O[C@@H](C)CCCCO[C@H]1CN(C)S(=O)(=O)c1ccc(F)cc1	.	.	8	10[16.7 µM]	17	3
CO[C@@H]1CN(C)C(=O)c2ccc(NC(=O)c3cc(C)on3)cc2OC[C@@H](C)N(CC2CC2)C[C@H]1C	.	.	-1	.	.	0
COc1ccc(-c2cc(C)no2)cc1S(=O)(=O)N1CCN(c2cccc(C)c2)C(C)C1 (stereo not given)	.	-1	-3	.	17	-3
CC1=C(O)C(=O)C(C2=C(O)C(=O)C(C)=C(O)C2=O)=C(O)C1=O	2	0	7	5	66*	-3
Cc1cc(=O)n2nc(N3CCC(C(=O)NCCc4ccc(Cl)cc4)CC3)sc2n1	68*	-1	6	3	2	2
Cc1ccc([C@H]2C(C(=O)O)=CC[C@@H](c3ccc(C)cc3)N2S(=O)(=O)c2ccc(C)cc2)cc1	-6	-2	2	5	-5	2
C[C@H](CO)N1C[C@H](C)[C@@H](CN(C)C(=O)Nc2ccc(F)cc2)Oc2ncc(Br)cc2C1=O	.	.	10	-3[16.7 µM]	-1	.
O=C(CN1C(=O)CCC1=O)Nc1nc(-c2ccc3ccccc3c2)cs1	.	-2	0	.	-3	3
COc1cccc(/C=N/Nc2nc3ccccc3n3cnnc23)c1O	-6	-1	.	.	85*	.
